In article PMC3330681 (Scientific Reports, 2012):

How the values were obtained:
Format in all cases: cell-based
GPR35 [1] = molecular target: T1, GPR35 (Homo sapiens, UniProt Q9HC97); experiment: Tango β-arrestin translocation gene reporter assay in U2OS-GPR35-bla cells; conditions: for Efficacy Tango (maximal response): normalized to maximal response of zaprinast within the same plate
GPR35 [2] = molecular target: T1, GPR35; experiment: Dynamic mass redistribution; conditions: for DMR signal in DMR agonism profiling (in words): doses up to 1 mM
GPR35 [3] = molecular target: T1, GPR35; experiment: Receptor internalization assay; conditions: HT-29, 1 hr; 50 μM gentisate, 2 mM L-DOPA, 50 μM DHICA, 500 μM DOPAC, 5 μM reverse T3, 200 μM T4, 50 μM 3-nitrotyrosine
How it was run: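 HT-29 cells (McCoy's 5a, 10% FBS, 37°C/5% CO2) were seeded on chamber slides at 10,000 cells/well for 24 hrs, then given a test compound at a fixed dose or DMSO vehicle for 1 hr at 37°C. Cells were fixed in 4% formaldehyde, permeabilized, and stained with intracellular-domain anti-GPR35 (1:500, 24 hrs) and an Alexa Fluor 594 secondary. Confocal imaging followed.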

GPR35 [4] = molecular target: T1, GPR35; experiment: DMR antagonist assay: SPB05142 blocking the agonist-induced DMR in HT-29 cells; conditions: for DMR of the agonist in the presence of 64 μM SPB05142: HT-29 cells
How it was run: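 HT-29 cells in McCoy's 5a with 10% FBS were grown overnight to confluence on resonant waveguide biosensor plates, washed into HBSS and equilibrated 1 hr at 26°C. GPR35 antagonist pretreatment lasted 1 hr, then baseline, then agonist at a fixed dose. DMR was recorded for about 1 hr and background-corrected.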

[5] = U2OS-GPR35-bla cells, β-arrestin translocation
[6] = DMR agonism, HT-29 cells, maximal DMR amplitude within 1 hr

T1 sequence (Q9HC97 whole entry): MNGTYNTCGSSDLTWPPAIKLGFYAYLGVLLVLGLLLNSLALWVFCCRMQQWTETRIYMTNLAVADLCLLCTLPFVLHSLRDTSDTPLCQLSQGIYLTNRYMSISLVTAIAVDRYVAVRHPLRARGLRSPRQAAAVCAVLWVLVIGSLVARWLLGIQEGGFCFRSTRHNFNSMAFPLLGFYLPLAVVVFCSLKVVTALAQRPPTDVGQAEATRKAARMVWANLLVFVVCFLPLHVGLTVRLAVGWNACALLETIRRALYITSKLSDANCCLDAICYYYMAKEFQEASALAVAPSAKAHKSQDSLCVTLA

## NC(Cc1ccccc1)C(=O)O (racemic) [DL-Phenylalanine, DL-phenylalanine]
GPR35 [1]; [5]
  EC50 Tango: Inactive
GPR35 [2]; [6]
  EC50 DMR: Inactive

## NC(Cc1ccc(O)cc1)C(=O)O (racemic) [DL-Tyrosine, DL-tyrosine]
GPR35 [1]; [5]
  EC50 Tango: Inactive
GPR35 [2]; [6]
  EC50 DMR: Inactive

## N[C@@H](Cc1cc(I)c(O)c(I)c1)C(=O)O [3,5-Diiodo-L-tyrosine, 3,5-diiodo-L-tyrosine]
GPR35 [1]; [5]
  EC50 Tango: Inactive
GPR35 [2]
  EC50: 304 ± 45 µM
GPR35 [2]; HT-29 cells
  Efficacy DMR (maximal response): 254±19 pm
  DMR signal in DMR agonism profiling (in words): clear dose-dependent DMR

## N[C@@H](Cc1ccc(O)c(I)c1)C(=O)O [3-Iodo-L-tyrosine, 3-iodo-L-tyrosine]
GPR35 [1]; [5]
  EC50 Tango: Inactive
GPR35 [2]
  EC50: > 500 µM
GPR35 [2]; HT-29 cells
  Efficacy DMR (maximal response): >50 pm
GPR35 [2]; HT-29 cells, 1 mM
  DMR signal at 1 mM (in words): small but detectable DMR

## COc1cc(CCN)ccc1O [3-Methoxytyramine, 3-methoxytyramine]
GPR35 [1]; [5]
  EC50 Tango: Inactive
GPR35 [2]; [6]
  EC50 DMR: Inactive

## N[C@@H](Cc1ccc(O)c([N+](=O)[O-])c1)C(=O)O [3-Nitro-L-tyrosine, 3-nitro-L-tyrosine]
GPR35 [1]
  EC50: > 500 µM
GPR35 [1]; U2OS-GPR35-bla cells
  Activity in Tango β-arrestin translocation assay (in words): able to result in β-arrestin translocation
  Efficacy Tango (maximal response): >20 % Zaprinast
GPR35 [2]
  EC50: 142 ± 27 µM
GPR35 [2]; HT-29 cells
  Efficacy DMR (maximal response): 330±13 pm
  DMR signal in DMR agonism profiling (in words): robust DMR signal

## O=C(O)Cc1ccc(O)cc1 [4-Hydroxyphenylacetate, 4-hydroxyphenylacetate]
GPR35 [1]; [5]
  EC50 Tango: Inactive
GPR35 [2]; [6]
  EC50 DMR: Inactive

## O=C([O-])c1cc(=O)c2c(OCC(O)COc3cccc4oc(C(=O)[O-])cc(=O)c34)cccc2o1.[Na+].[Na+] [Cromolyn disodium, reference compound]
GPR35 [1]; U2OS-GPR35-bla cells
  Efficacy Tango (maximal response): 97 % Zaprinast
GPR35 [1]; read-out: EC50 Tango, U2OS-GPR35-bla cells, β-arrestin translocation
  EC50: 9.67 ± 0.71 µM
GPR35 [2]; HT-29 cells
  Efficacy DMR (maximal response): 252±16 pm
GPR35 [2]; read-out: EC50 DMR, DMR agonism, HT-29 cells, maximal DMR amplitude within 1 hr
  EC50: 0.52 ± 0.04 µM

## O=C(O)c1cc2cc(O)c(O)cc2[nH]1 [DHICA, 5,6-dihydroxyindole-2-carboxylic acid]
GPR35 [1]
  EC50: 22.9 ± 1.6 µM
GPR35 [1]; U2OS-GPR35-bla cells
  Activity in Tango β-arrestin translocation assay (in words): robust FRET signal
  Efficacy Tango (maximal response): 75 % Zaprinast
GPR35 [3]
  GPR35 internalization: obvious internalization
GPR35 [2]
  EC50: 24.2 ± 2.7 µM
GPR35 [2]; HT-29 cells
  Efficacy DMR (maximal response): 310±11 pm
  DMR signal in DMR agonism profiling (in words): clear dose-dependent and saturable DMR

## OCC(O)c1ccc(O)c(O)c1 (stereo not drawn) [DHPG, 3,4-dihydroxyphenylglycol]
GPR35 [1]
  EC50: 563 ± 67 µM
GPR35 [1]; U2OS-GPR35-bla cells
  Efficacy Tango (maximal response): 18 % Zaprinast
GPR35 [4]
  DMR of the agonist in the presence of 64 μM SPB05142: residual DMR signal
GPR35 [2]
  EC50: 239 ± 37 µM
GPR35 [2]; HT-29 cells
  Efficacy DMR (maximal response): 310±12 pm
  DMR signal in DMR agonism profiling (in words): active

## O=C(O)Cc1ccc(O)c(O)c1 [DOPAC, 3,4-Dihydroxyphenylacetic acid]
GPR35 [1]
  EC50: 106 ± 7 µM
GPR35 [1]; U2OS-GPR35-bla cells
  Efficacy Tango (maximal response): 44 % Zaprinast
GPR35 [4]
  DMR of the agonist in the presence of 64 μM SPB05142: residual DMR signal
GPR35 [3]
  GPR35 internalization: obvious internalization
GPR35 [2]
  EC50: > 500 µM
GPR35 [2]; HT-29 cells
  Efficacy DMR (maximal response): >200 pm
  DMR signal in DMR agonism profiling (in words): active

## O=C(O)CCc1ccc(O)c(O)c1 [Dihydrocaffeic acid, 3-(3,4-dihydroxyphenyl)propionic acid]
GPR35 [1]
  EC50: 186 ± 21 µM
GPR35 [1]; U2OS-GPR35-bla cells
  Efficacy Tango (maximal response): 46 % Zaprinast
GPR35 [4]
  DMR of the agonist in the presence of 64 μM SPB05142: residual DMR signal
GPR35 [2]
  EC50: 342 ± 41 µM
GPR35 [2]; HT-29 cells
  Efficacy DMR (maximal response): 293±12 pm
  DMR signal in DMR agonism profiling (in words): active

## CCOC(=O)Cc1ccc(O)c(OC)c1 [Ethyl homovanillate, ethyl homovanillate]
GPR35 [2]; [6]
  EC50 DMR: Inactive

## COc1cc(CC(=O)O)ccc1O [Homovanillic acid, homovanillic acid]
GPR35 [1]; [5]
  EC50 Tango: Inactive
GPR35 [2]; [6]
  EC50 DMR: Inactive

## O=C(O)c1cc(=O)c2ccccc2[nH]1 [Kynurenic acid, reference compound]
GPR35 [1]
  EC50: > 500 µM
GPR35 [1]; U2OS-GPR35-bla cells
  Efficacy Tango (maximal response): >60 % Zaprinast
GPR35 [2]; HT-29 cells
  Efficacy DMR (maximal response): 203±13 pm

## N[C@@H](Cc1ccc(O)c(O)c1)C(=O)O [L-DOPA, 3,4-dihydroxy-L-phenylalanine, reference compound]
GPR35 [1]; [5]
  EC50 Tango: Inactive
GPR35 [3]
  GPR35 internalization: obvious internalization
GPR35 [2]
  EC50: > 500 µM
GPR35 [2]; HT-29 cells
  Efficacy DMR (maximal response): Off-target
  DMR signal in DMR agonism profiling (in words): did not reach a saturated level up to 1 mM

## N[C@@H](Cc1ccccc1)C(=O)O [L-Phenylalanine, L-phenylalanine]
GPR35 [1]; [5]
  EC50 Tango: Inactive
GPR35 [2]; [6]
  EC50 DMR: Inactive

## N[C@@H](Cc1cc(I)c(Oc2cc(I)c(O)c(I)c2)c(I)c1)C(=O)O [L-Thyroxine (T4), L-thyroxine, reference compound]
GPR35 [1]
  EC50: > 500 µM
GPR35 [1]; U2OS-GPR35-bla cells
  Efficacy Tango (maximal response): >20 % Zaprinast
GPR35 [2]
  EC50: > 500 µM
GPR35 [2]; HT-29 cells
  Efficacy DMR (maximal response): >100 pm

## N[C@@H](Cc1ccc(O)cc1)C(=O)O [L-Tyrosine, L-tyrosine]
GPR35 [1]; [5]
  EC50 Tango: Inactive
GPR35 [2]; [6]
  EC50 DMR: Inactive

## O=C(O)c1cccnc1Nc1cccc(C(F)(F)F)c1 [Niflumic acid, reference compound]
GPR35 [1]; U2OS-GPR35-bla cells
  Efficacy Tango (maximal response): 39 % Zaprinast
GPR35 [2]; HT-29 cells
  Efficacy DMR (maximal response): 223±11 pm

## N[C@@H](Cc1ccc(Oc2cc(I)c(O)c(I)c2)c(I)c1)C(=O)O [Reverse T3, 3,3′,5′-triiodothyronine]
GPR35 [1]
  EC50: 108 ± 9 µM
GPR35 [1]; U2OS-GPR35-bla cells
  Activity in Tango β-arrestin translocation assay (in words): full agonist
  Efficacy Tango (maximal response): 108 % Zaprinast
GPR35 [3]
  GPR35 internalization: obvious internalization
GPR35 [2]
  EC50: 5.89 ± 0.39 µM
GPR35 [2]; HT-29 cells
  Efficacy DMR (maximal response): 276±12 pm
  DMR signal in DMR agonism profiling (in words): clear dose-dependent DMR

## O=C(/C=C/c1ccc(O)c(O)c1)O[C@H](Cc1ccc(O)c(O)c1)C(=O)O [Rosmarinate, rosmarinate]
GPR35 [1]
  EC50: 169 ± 17 µM
GPR35 [1]; U2OS-GPR35-bla cells
  Efficacy Tango (maximal response): 63 % Zaprinast
GPR35 [2]
  EC50: 29.4 ± 2.7 µM
GPR35 [2]; HT-29 cells
  Efficacy DMR (maximal response): 320±11 pm
  DMR signal in DMR agonism profiling (in words): active

## COC(=O)c1cnn(-c2ccc(F)cc2F)c1C=NNC(=S)NC(C)(C)C [SPB05142, methyl-5-[(tert-butylcarbamothioylhydrazinylidene)-methyl]-1-(2,4-difluorophenyl)-pyrazole-4-carboxylate, reference compound]
GPR35 [1]; U2OS-GPR35-bla cells
  Activity in Tango β-arrestin translocation assay (in words): inactive
GPR35 [4]; HT-29, agonist at EC50 to EC80
  Inhibition by SPB05142 of the DMR of DOPA: partially inhibited
GPR35 [4]; HT-29, each agonist at EC50 to EC80
  Inhibition by SPB05142 of the DMR arising from all other eleven agonists: dose-dependently inhibited
GPR35 [4]; against homogentisate, HT-29
  IC50 Antagonist (SPB05142 to block the DMR of the agonist): No inhibition
GPR35 [2]; HT-29 cells
  DMR signal in DMR agonism profiling (in words): little or no DMR signal

## O=C([O-])/C=C/C(=O)[O-].[Na+].[Na+] [Sodium fumarate, sodium fumarate]
GPR35 [1]; [5]
  EC50 Tango: Inactive
GPR35 [2]; [6]
  EC50 DMR: Inactive

## CCCOc1ccccc1-c1nc2nn[nH]c2c(=O)[nH]1 [Zaprinast, reference compound]
GPR35 [1]; U2OS-GPR35-bla cells
  Efficacy Tango (maximal response): 100 % Zaprinast
GPR35 [2]; HT-29 cells
  Efficacy DMR (maximal response): 250±17 pm

## C[C@](N)(Cc1ccc(O)c(O)c1)C(=O)O [α-methyl-L-DOPA, reference compound]
GPR35 [1]; [5]
  EC50 Tango: Inactive
GPR35 [2]; [6]
  EC50 DMR: Inactive
